Activity calls are given as the source filed them. No cut-off for these calls is given here.
How the values were obtained:
[1] = Cytotoxicity against human HeLa cells after 3 days by XTT assay; assay type: cell-based; settings: read-out: TC50
Summary of the method: (§1)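 HeLa cells seeded at 2 × 10³ per well with twofold compound dilutions from the maximum soluble concentration, quadruplicate wells, 37 °C in 5% CO2 for 3 days until controls were confluent. Morphology also scored microscopically. MNTC is the highest dose with no toxicity or growth reduction.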

[2] = Cytotoxicity against human Hep2 cells assessed as maximum non-cytotoxic concentration after 3 days by XTT assay; assay type: cell-based, HEp-2
Summary of the method: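 Hep-2 cells grown in high-glucose DMEM, seeded at 2 × 10³ per well with twofold dilutions from the maximum soluble concentration, quadruplicate wells, 3 days at 37 °C in 5% CO2. XTT (final 0.15 mg/mL) for 4 h, read at 492/690 nm, plus microscopic scoring. MNTC is the highest dose causing no toxic effect or growth reduction.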

[3] = Therapeutic index, ratio of TC50 for human HeLa cells to IC50 for HRV 1B; assay type: cell-based; settings: read-out: TI
Summary of the method: (§2)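 Therapeutic index calculated as TC50 for HeLa cells (XTT, 3 days) divided by IC50 for plaque reduction of HRV 14 or HRV 1B in HeLa cells.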

rhinovirus B14 [4] = test: Antiviral activity against Human rhinovirus 14 infected in human HeLa cells after 3 days by plaque reduction assay; assay type: functional, organism-based; settings: for IC50: Rhinovirus B, 72 h
Summary of the method: (§3)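 HeLa monolayers infected with ATCC HRV 14 or 1B at about 100 plaques per well, 1 h adsorption at 33 °C. Inoculum removed, then plaque overlay with fourfold drug dilutions from the MNTC. Three days at 33 °C, neutral red (0.2 mg/mL, PBS pH 7.4) staining and plaque count, triplicate wells. IC50 from log dose vs % reduction relative to mock-treated control. Otherwise % inhibition at MNTC is reported.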

rhinovirus B14 [5] = test: Antiviral activity against Human rhinovirus 14 infected in human HeLa cells at maximum non-cytotoxic concentration after 3 days by plaque reduction assay; assay type: functional; summary of the method: as §3
rhinovirus A1B [6] = test: Antiviral activity against Human rhinovirus 1B infected in human HeLa cells after 3 days by plaque reduction assay; assay type: functional, organism-based; settings: for IC50: Rhinovirus A, 72 h; summary of the method: as §3
Enterovirus A71 [7] = test: Antiviral activity against Human enterovirus 71 infected in human Hep2 cells after 2 days by plaque reduction assay; assay type: functional, organism-based; settings: for IC50: Enterovirus A, HEp-2, 48 h; for Activity: HEp-2
Summary of the method: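 Inoculum removed, then plaque overlay with fourfold drug dilutions starting from the MNTC. Two days at 37 °C, neutral red (0.2 mg/mL in PBS pH 7.4) staining, plaques counted, triplicate wells. IC50 taken from log dose vs % plaque reduction.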

[8] = Cytotoxicity against human HeLa cells assessed as maximum non-cytotoxic concentration after 3 days by XTT assay; assay type: cell-based
Summary of the method: as §1, with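 “confluent. XTT added (final 0.15 mg/mL) for 4 h, absorbance read at 492 nm with 690 nm reference.” for “confluent.”, “microscopically. […]” for “microscopically.”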

Enterovirus A71 [9] = test: Antiviral activity against Human enterovirus 71 infected in human Hep2 cells at maximum non-cytotoxic concentration […] by plaque reduction assay; assay type: functional, HEp-2
rhinovirus A1B [10] = test: Antiviral activity against Human rhinovirus 1B infected in human HeLa cells assessed as reduction of viral yeild at 20 uM treated 1 hr before infection measured after 10 hrs by plaque reduction assay; assay type: functional, organism-based
Summary of the method: (§4)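 One-step growth of HRV 1B in confluent HeLa cells, multiplicity of five, attachment 1 h at 4 °C, then three PBS washes (time 0). Compound at 20 µM present throughout, during adsorption only, or added or removed at 0.5, 1, 2 or 4 h p.i. Incubation at 33 °C to 10 h p.i., three freeze-thaw cycles, supernatant titred by plaque assay on HeLa cells.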

rhinovirus A1B [11] = test: Antiviral activity against Human rhinovirus 1B infected in human HeLa cells assessed as reduction of viral yeild at 20 uM treated 1 hr after virus infection measured after 10 hrs by plaque reduction assay; assay type: functional; parameters: scale not given: the % may be the effect or the level left; summary of the method: as §4
rhinovirus A1B [12] = test: Antiviral activity against Human rhinovirus 1B infected in human HeLa cells assessed as reduction of viral yeild at 20 uM treated immediately after virus infection measured >1 hr after washout by plaque reduction assay; assay type: functional, organism-based; summary of the method: as §4
rhinovirus A1B [13] = test: Antiviral activity against Human rhinovirus 1B infected in human HeLa cells assessed as reduction of viral yeild at 20 uM after 1 hr by plaque reduction assay; assay type: functional; parameters: scale not given: the % may be the effect or the level left
rhinovirus A1B [14] = test: Antiviral activity against Human rhinovirus 1B infected in human HeLa cells assessed as virus inactivation at 20 uM at 33 degC after 1 hr by plaque reduction assay (reference value: 2.86 x 10^7 PFU/ml)
rhinovirus A1B [15] = test: Antiviral activity against Human rhinovirus 1B infected in human HeLa cells assessed as reduction of viral yeild at 20 uM treated immediately after virus infection measured 30 mins after washout by plaque reduction assay; assay type: functional; parameters: scale not given: the % may be the effect or the level left; summary of the method: as §4
rhinovirus A1B [16] = test: Antiviral activity against Human rhinovirus 1B infected in human HeLa cells assessed as reduction of viral yeild at 20 uM treated 30 mins after virus infection measured after 10 hrs by plaque reduction assay; assay type: functional; parameters: scale not given: the % may be the effect or the level left; summary of the method: as §4
rhinovirus A1B [17] = test: Antiviral activity against Human rhinovirus 1B infected in human HeLa cells assessed as virus stabilization at 20 uM at 56 degC after 1 hr by plaque reduction assay (reference value: 3.5 x 10^7 PFU/ml); assay type: functional
Summary of the method: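 HRV 1B held with or without 20 µM compound for 1 h at 33 °C, then heated 20 min at 56 °C (pH 7.2) and chilled on ice. Serial 10-fold dilution and plaque titration on HeLa monolayers.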

rhinovirus A1B [18] = test: Antiviral activity against Human rhinovirus 1B infected in human HeLa cells assessed as reduction of viral yeild at 20 uM treated immediately after virus infection measured after 10 hrs by plaque reduction assay; assay type: functional; parameters: scale not given: the % may be the effect or the level left; summary of the method: as §4
rhinovirus A1B [19] = test: Antiviral activity against Human rhinovirus 1B infected in human HeLa cells assessed as inhibition of viral replication at 20 uM after 10 hrs by plaque reduction assay; assay type: functional; parameters: scale not given: the % may be the effect or the level left; summary of the method: as §4
rhinovirus A1B [20] = test: Antiviral activity against Human rhinovirus 1B infected in human HeLa cells assessed as reduction of viral yeild at 20 uM treated 2 to 4 hrs after virus infection measured after 10 hrs by plaque reduction assay; assay type: functional, organism-based; summary of the method: as §4
[21] = Therapeutic index, ratio of TC50 for human HeLa cells to IC50 for HRV 14; assay type: cell-based; settings: read-out: TI; summary of the method: as §2

Row | IC50 (rhinovirus B14 [4]) | IC50 (rhinovirus A1B [6]) | IC50 (Enterovirus A71 [7]) | Compound | CC50 at 72 h [1] | MNTC at 72 h [2] | selectivity ratio [3] | Activity (rhinovirus B14 [4]) | inhibition (INH) (rhinovirus B14 [5]) | Activity (rhinovirus A1B [6]) | Activity (Enterovirus A71 [7]) | MNTC at 72 h [8] | inhibition (INH) (Enterovirus A71 [9]) | other results
1 | > 12.5 µM | 6.27 µM | > 12.5 µM | Clc1ccc2c(c1)C=C(/C=C/C=C/c1ccccc1)CO2 | 25 µM | 12.5 µM | 3.99 | Dose-dependent effect | 37.2% | Dose-dependent effect | Dose-dependent effect | 12.5 µM | 25.4% | –
2 | > 3.12 µM | 0.71 µM | > 3.12 µM | O=c1c(/C=C/C=C/c2ccc(Cl)cc2)coc2ccc(Cl)cc12 | 6.25 µM | 3.12 µM | 8.8 | Dose-dependent effect | 36.2% | Dose-dependent effect | Dose-dependent effect | 3.12 µM | 46.6% | –
3 | > 50 µM | 1.6 µM | > 50 µM | O=c1c(/C=C/C=C/c2ccccc2)coc2ccc(Cl)cc12 | 100 µM | 50 µM | 62.5 | Dose-dependent effect | 48.3% | Dose-dependent effect | Dose-dependent effect | 50 µM | 46.7% | –

The next lines start with the molecule.

Row | Compound | IC50 (rhinovirus B14 [4]) | IC50 (rhinovirus A1B [6]) | IC50 (Enterovirus A71 [7]) | CC50 at 72 h [1] | MNTC at 72 h [2] | selectivity ratio [3] | Activity (rhinovirus B14 [4]) | inhibition (INH) (rhinovirus B14 [5]) | Activity (rhinovirus A1B [6]) | Activity (Enterovirus A71 [7]) | MNTC at 72 h [8] | inhibition (INH) (Enterovirus A71 [9]) | other results
4 | O=c1c(/C=C/c2ccc(Cl)cc2)coc2ccc(Cl)cc12 | > 25 µM | 2.19 µM | > 25 µM | 50 µM | 25 µM | 22.2 | Dose-dependent effect | 24.1% | Dose-dependent effect | Dose-dependent effect | 25 µM | 35.7% | –
5 | Clc1ccc(/C=C/C=C/C2=Cc3ccccc3OC2)cc1 | > 3.12 µM | 3.1 µM | > 3.12 µM | 6.25 µM | 3.12 µM | 2 | Dose-dependent effect | 30.4% | Dose-dependent effect | Dose-dependent effect | 3.12 µM | 32.9% | –
6 | O=c1c(/C=C/c2ccccc2)coc2ccc(Cl)cc12 | > 25 µM | 3.22 µM | > 25 µM | 50 µM | 25 µM | 15.5 | Dose-dependent effect | 33.1% | Dose-dependent effect | Dose-dependent effect | 25 µM | 37% | –
7 | C1=C(/C=C/c2ccccc2)COc2ccccc21 | 1.38 µM | 0.2 µM | > 12.5 µM | 50 µM | 12.5 µM | 250 | Dose-dependent effect | – | Dose-dependent effect | Dose-dependent effect | 25 µM | 36.1% | Activity (rhinovirus A1B [10]): inactive; Activity (rhinovirus A1B [11]): 7.7%; Activity (rhinovirus A1B [12]): Active; Activity (rhinovirus A1B [13]): 91.7%; PFU/ml (rhinovirus A1B [14]): 26600000; Activity (rhinovirus A1B [15]): 91.8%; Activity (rhinovirus A1B [16]): 90%; log10PFU/ml (rhinovirus A1B [17]): 2.1; Activity (rhinovirus A1B [18]): 91.4%; Activity (rhinovirus A1B [19]): 92%; Activity (rhinovirus A1B [20]): inactive; selectivity ratio [21]: 36.2

Source: ChEMBL document CHEMBL1240484, “New 4H-chromen-4-one and 2H-chromene derivatives as anti-picornavirus capsid-binders” (Bioorg Med Chem, 2010)
